Assay outcomes: PubChem BioAssay, several laboratories
Compounds with a hit are over-represented: about 3.2% of the library has one in this group of screens.
DAX1 inh-1 – blocks DAX1 repression of SF-1 activated StAR promoter. actives 1.1% (n = 370,000). inhibition, % at 6.8 µM. HEK293T StAR-luciferase reporter, SF-1/DAX-1 repression relief. AID 652010;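 active = inhibition above the mean over all tested compounds plus 3 SD, cut at about 3.6% in these data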;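 note: 0% = DAX-1 cells with DMSO and 100% = cells lacking DAX-1 with DMSO; higher inhibition means more luminescence from relief of DAX-1 repression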
SMARCA2 act – activators of SMARCA2 function; activation, % at 9.1 µM; AID 652017; actives 1% (n = 370,000); MG213 cells, MMTV-luciferase reporter, dexamethasone, overnight; in the data active = activation above about 7.8%;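 note: 0% = vehicle wells and 100% = reference activator wells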
GASC-1 inh – human JMJD2C demethylase inhibition; Q9H3R0; GST-JMJD2C(1-420) H3K9me3 demethylation, DELFIA europium; inhibition, % at 2.35 µM; actives 0.069% (n = 330,000);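 active = more than half of a compound's replicate wells show inhibition beyond 50%, single wells judged on their own value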;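 note: signal counts dimethyl H3K9 product captured on neutravidin plate; 0% = median of DMSO wells and 100% = 0.3 times that DMSO median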
DAX1 inh-2 – inhibits human nuclear receptor DAX1; P51843; HEK293 Gal4-DAX1 luciferase reporter, luminescence; inhibition, % at 6.75 µM; actives 0.99% (n = 340,000);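 active = inhibition above the mean over all tested compounds plus 3 SD, cut at about 4.2% in these data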;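 note: 0% = DAX1-transfected cells with DMSO and 100% = empty-vector control cells with DMSO; inhibition shows as a rise in luminescence from relieved DAX1 repression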
NR2E3 ag-1 – agonists of human NR2E3 nuclear receptor | AID 602229 | CHO-S Gal4-NCOR/VP16-NR2E3 two-hybrid, luciferase | actives 0.35% (n = 360,000) | inhibition of corepressor binding, % at 3.98 µM | Q9Y5X4;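 active = inhibition above the mean of all tested compounds plus 3 SD, cut at about 70% in these data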;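 note: 0% = DMSO with NR2E3 transfected cells and 100% = cells lacking NR2E3 construct; higher means lower luciferase signal from less NR2E3 corepressor binding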
Target sequence (Q9Y5X4 whole entry, looked up, the tested form may be a part): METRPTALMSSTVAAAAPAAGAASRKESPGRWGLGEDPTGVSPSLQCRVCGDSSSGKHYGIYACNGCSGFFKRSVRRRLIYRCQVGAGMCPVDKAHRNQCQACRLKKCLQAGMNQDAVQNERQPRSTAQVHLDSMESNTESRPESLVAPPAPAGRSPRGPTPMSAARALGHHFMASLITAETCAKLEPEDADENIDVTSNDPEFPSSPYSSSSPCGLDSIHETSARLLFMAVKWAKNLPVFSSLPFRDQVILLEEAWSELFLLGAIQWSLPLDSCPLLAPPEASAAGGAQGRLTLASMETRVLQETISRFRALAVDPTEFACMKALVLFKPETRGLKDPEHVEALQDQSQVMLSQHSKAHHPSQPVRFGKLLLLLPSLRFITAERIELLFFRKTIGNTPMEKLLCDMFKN
NR2E3 ag-2 – activates human photoreceptor nuclear receptor NR2E3; Q9Y5X4; GST-NR2E3/biotin-RetCOR TR-FRET, 1536-well; inhibition of corepressor binding, % at 4.78 µM; actives 0.12% (n = 320,000); AID 2300;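 active = percent inhibition above the cutoff of mean plus 3 SD of all tested compounds, set per screening campaign, cut at about 20% in these data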;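 note: 0% = DMSO wells and 100% = biotin wells as full block of FRET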
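Material – GST-tagged NR2E3 plus biotinylated RetCOR corepressor · Quantity – NR2E3 fusion 1.35 nM · Times – 5 h incubation at 4 °C · Medium – pH 7.5 Tris-based buffer · Technique – TR-FRET, Eu(K)-anti-GST donor, streptavidin-D2 acceptor, ex 340, em 617/671 nm · Benchmarks – high control biotin, low control 0.6% DMSO · Format – 1536-well plates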
Numbers without * were called inactive; . = no result shown.

SMILES	DAX1 inh-1	SMARCA2 act	GASC-1 inh	DAX1 inh-2	NR2E3 ag-1	NR2E3 ag-2
COC(=O)c1cc(=O)c2c([N+](=O)[O-])ccc(OC)c2o1	0	-1	12	4.6*	-12	-1
Fc1ccccc1-c1nc2ccccc2[nH]1	3	4	2	4.9*	-101	1
S=C(Nc1ccccc1)Nc1cccc(Cl)c1Cl	-1	-1	15	6.1*	-9	2
COC(=O)[C@H](C(C)C)N(Cc1cn(CC2CCCCC2)nn1)S(=O)(=O)c1ccc(F)cc1Br	-2	0	.	.	.	.
CCOC(=O)CC(=O)c1sc2c(c1N)c(=O)[nH]c(=O)n2-c1ccc(OC)cc1	1	-2	6	4.3*	-20	3
CC(C)C(NC(=O)CCNC(=O)c1ccccc1Cl)c1nc2ccccc2[nH]1 (stereo not drawn)	-2	-2	0	0	11	5
Cc1c(Cc2ccccc2)c(=O)oc2cc(OC(C)C(=O)NCC3CCC(C(=O)O)CC3)c(Cl)cc12 (stereo not drawn)	0	1	11	4.6*	-30	5
CN(Cc1ccco1)C(=O)Cn1c(=O)oc2cc(S(=O)(=O)NCc3ccccc3)ccc21	-1	2	-14	0	0	2
CC(C)C(=O)Nc1cccc(NC(=O)c2cccc([N+](=O)[O-])c2)c1	-2	-3	17	5.5*	-11	3
CCCCNC(=O)C[C@@H]1C(=O)N2CCCC3=C2[C@@]1(C(=O)OCC)CCC3	-1	-3	.	.	.	.
Oc1ccc(/C=N/N2CCCCC2)c(O)c1O	0	-2	-16	0	-16	4
CCCCCCCCN1CCS(=O)(=O)N(Cc2ccc(Cl)cc2)C(C(=O)OC)C1 (stereo not drawn)	1	0	.	.	.	.
O=C(O)/C=C/C(=O)NNC(=O)c1ccc(Cl)cc1Cl	0	1	1	-1	-30	1
COc1ccccc1NS(=O)(=O)c1cc(NC(=O)CCC(=O)c2cccs2)ccc1Cl	0	-1	0	-2	-28	-3
CC(=O)Nc1cccc(-c2csc(Nc3ccc(C)cn3)n2)c1	5.5*	3	1	0	-127	4
CCCCN(C=O)c1c(CC)nc2c(OCC(=O)c3ccc(F)cc3)cccn12	0	7.9*	.	.	-27	.
CC(C)c1nc2ccccc2n1CC(O)COC1CCCCC1 (stereo not drawn)	0	2	7	6.6*	7	-2
COc1ccc(N2CCN(CCCNC(=S)Nc3c(C)cccc3C)CC2)cc1	1	-1	-5	5.6*	-23	-2
Nc1ccccc1C(=O)N/N=C1/C2CN3CCN(C2)CC1(Cc1ccccc1)C3	2	7	5	4.5*	-47	0
CCOc1ccc(-n2c(SCC(=O)Nc3cccc4ccccc34)nnc2-c2ccccc2)cc1	0	-1	.	.	.	.
O=C1N(c2ccccc2)CCN1c1ccccc1	2	2	33	4	-125	3
COc1cc2c(c(OC)c1OC)-c1ccc(SC)c(=O)cc1C(NC(=O)C(F)(F)F)CC2 (stereo not drawn)	3.7*	-3	.	0	25	.
C=C(NC(=O)C(=C)NC(=O)c1csc(C2=NC3c4csc(n4)C4NC(=O)c5csc(n5)C(C(C)(O)C(C)O)NC(=O)C5CSC(=N5)/C(=C/C)NC(=O)C(C(C)O)NC(=O)c5csc(n5)C3(CC2)NC(=O)C(C)NC(=O)C(=C)NC(=O)C(=C)NC(=O)C(C(C)C)NC2C=Cc3c(C(C)O)cc(nc3C2O)C(=O)OC4C)n1)C(N)=O (stereo not drawn)	-7	8.6*	.	-3	30	.
Cc1[nH]c2ccccc2c1Cc1n[nH]c(=S)o1	0	1	8	4.7*	-9	-2
O=c1oc2ccc(Br)cc2cc1-c1nc2ccccc2o1	0	1	38	0	-21	-2
SMILES	DAX1 inh-1	SMARCA2 act	GASC-1 inh	DAX1 inh-2	NR2E3 ag-1	NR2E3 ag-2
O=C(CSc1nnc(COc2ccccc2)n1Cc1ccco1)Nc1ccc2c(c1)OCO2	-1	-6	.	.	.	.
S=C(NCc1ccccn1)Nc1ccc(Br)cc1Cl	2	1	-44	5.6*	-50	1
COc1ccc2c(c1)CCc1c(C(=O)N3CCCCCC3)noc1-2	3.8*	3	3	3	-169	0
N#Cc1cc(-c2ccccc2)c[nH]c1=O	0	-2	52	5.3*	8	0
CCn1cc(C(=O)NCCCN2CCC(C)CC2)c(=O)c2cc(S(=O)(=O)N3CCOCC3)ccc21	3.7*	-3	3	1	-5	2
O=C(Nc1ccc2c(c1)CCC2)c1cc(F)cc(F)c1	4.1*	3	-5	2	-116	-1
COC(=O)c1cnc2ccccc2n1	0	7.8*	-2	0	-13	1
c1cnc2nc(-c3ccc4c(c3)OCO4)cn2c1	4.1*	7	7	1	-61	2
Cc1ccc(OCC(=O)Nc2sc3c(c2C#N)CC(C)(C)NC3(C)C)cc1	1	-4	11	0	-8	0
COc1ccc(N)cc1-n1cnnn1	-1	-1	9	2	11	-3
CS(=O)(=O)Nc1ccc(C(=O)NCCSCc2ccccc2)cc1	1	-6	4	5.4*	-6	-6
O=C(Nc1ccccc1)Nc1nc2ncccn2c1-c1ccc(F)c(F)c1	2	0	.	.	.	.
COc1ccccc1C(=O)Nc1ccnn1C1CCN(CCCc2ccccc2)CC1	0	3	7	0	-2	1
O=C(NCc1cccs1)c1cc(-c2ccc(O)cc2)on1	3	1	1	5.7*	-154	-1
COC(=O)CNC(=O)c1cc(OC)cc(OC)c1	3.8*	-1	-14	1	-6	-2
O=C1/C(=C/c2ccco2)CCc2ccccc21	1	7	13	1	-43	-6
CCC(=O)N1CCc2cc(S(=O)(=O)CCC(=O)Nc3ccc(C(C)=O)cc3)ccc21	-1	-3	-13	-1	-6	-1
O=C(CCNS(=O)(=O)c1ccc2[nH]c(=O)oc2c1)Nc1cccc(Br)c1	0	7.8*	1	1	-17	0
Cc1ccc(C(=O)CSc2nnc(-c3ccccn3)n2-c2ccccc2)cc1	0	2	.	.	.	.
CCCCCCCCN1C(=O)[C@@H](CC(=O)NCC23CC4CC(CC(C4)C2)C3)C[C@@]2(C(=O)OC)C1=C[C@H](COCc1ccccc1)O[C@@H]2C	0	-1	.	.	.	.
Cc1ccc(C(=O)NC2CCSC2=O)cc1 (stereo not drawn)	0	4	-1	-1	11	-2
Brc1ccc(-c2nn3c(-c4ccccc4)nnc3s2)o1	-2	-3	.	.	.	.
O=C(Nc1ccc(Cl)cc1)Nc1ccccc1C(=O)N1CCCC1	-1	-2	.	.	.	.
COc1cc(NC(=O)c2ccccn2)cc(OC)c1OC	0	-2	2	1	0	-3
FC(F)(F)c1cnc(N/N=C/c2ccncc2)c(Cl)c1	0	1	8	-1	12	-2
COC(=O)c1c(C)oc2ccc(N(C(=O)c3ccncc3)S(=O)(=O)c3ccccc3)cc12	-2	-3	-3	-2	70*	-1
